According to ChEMBL document CHEMBL5661984, “Allosteric ligands for the pharmacologically dark receptors GPR68 and GPR65” (Nature, 2015):
Active and inactive are the calls of the source.

Legend:
Mus musculus [1] = species: Mus musculus; test: Antipsychotic activity against GPR68 knockout C57BL/6 mouse assessed as cued memory retrieval by Morris water maze test; assay type: functional, organism-based
[2] = target: C-X-C chemokine receptor type 4 (Homo sapiens) (UniProt P61073); test: Antagonist activity against CXCR4 receptor (unknown origin) transfected in human HEK293T cells at 10 uM incubated for 15 mins in presence of AMD3100 by luminescence counter analysis; assay type: functional, cell-based
C-X-C chemokine receptor type 4 (Homo sapiens), sequence (P61073 whole entry): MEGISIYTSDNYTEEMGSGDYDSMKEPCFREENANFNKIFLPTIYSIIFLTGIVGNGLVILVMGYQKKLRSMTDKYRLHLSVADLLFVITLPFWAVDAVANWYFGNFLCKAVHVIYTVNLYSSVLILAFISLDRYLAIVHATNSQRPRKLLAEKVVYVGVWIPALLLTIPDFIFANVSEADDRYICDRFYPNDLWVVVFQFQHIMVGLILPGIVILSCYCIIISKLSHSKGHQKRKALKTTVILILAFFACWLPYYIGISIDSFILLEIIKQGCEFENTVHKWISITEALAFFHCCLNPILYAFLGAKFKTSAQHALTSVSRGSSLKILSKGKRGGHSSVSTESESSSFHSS
In short: (§1)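 HEK293-T cells transiently transfected with CXCR4 and the GloSensor cAMP reporter, plated in DMEM with 1% dialyzed FBS. Test compound at 10 μM in 20 mM HEPES/HBSS, pH 7.4, 15 min at room temperature. Agonist mode: luciferin (4 mM final) plus 200 nM isoproterenol added, 20 min. Antagonist mode: compound 10 min, then reference agonist at EC80 for 10 min, then luciferin/isoproterenol. Luminescence read. CXCL12 (1 or 3 μM) is the agonist control and AMD3100 (10 μM) the antagonist control. n=2.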

[3] = Toxicity in C57BL/6 mouse assessed as improvement in learning and spatial memory at 30 mg/kg administered for 30 mins by hidden platform test; assay type: organism-based; details: in vivo, 0.5 h
[4] = Positive allosteric modulator activity at GPR68 R189L mutant transfected in human HEK293T cells assessed as proton-mediated calcium release at 10 uM incubated for 10 mins by Fluo-4 Direct calcium dye based FLIPR assay (reference value: 6.85 +/- 0.02); assay type: cell-based; details: HEK-293T
[5] = target: T1, G-protein coupled receptor 68 (Homo sapiens, UniProt Q15743); test: Positive allosteric modulator activity at GPR68 expressed in human HEK293T cells assessed as proton-mediated phosphatidylinositol hydrolysis on pH 8.4 at 10 uM incubated for 20 mins by TriLuxMicroBeta counter analysis; assay type: functional, cell-based
T1 sequence (Q15743 whole entry): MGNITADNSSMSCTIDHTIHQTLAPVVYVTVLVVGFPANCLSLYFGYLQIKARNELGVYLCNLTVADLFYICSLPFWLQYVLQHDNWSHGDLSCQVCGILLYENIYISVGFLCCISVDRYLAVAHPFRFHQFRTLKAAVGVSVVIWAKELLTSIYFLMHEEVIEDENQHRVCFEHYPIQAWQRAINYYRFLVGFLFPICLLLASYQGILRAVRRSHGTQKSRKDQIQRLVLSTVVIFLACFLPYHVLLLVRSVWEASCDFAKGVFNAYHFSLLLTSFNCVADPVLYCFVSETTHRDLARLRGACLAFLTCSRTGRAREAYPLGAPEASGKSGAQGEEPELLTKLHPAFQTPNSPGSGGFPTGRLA
In short: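 GPR68-transfected HEK293-T cells labeled overnight with 3H-inositol (1 μCi/well) in inositol-free DMEM with 5% dialyzed FBS. Treated for 20 min at pH 8.4 in HBSS with 10 mM HEPES, 10 mM MES and 20 mM LiCl, compound at 10 μM. Extracted with 50 mM ice-cold formic acid, 30 min at 4°C. Captured on YSi beads and counted (cpm/well). n=3. 4-parameter logistic fit.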

[6] = Toxicity in C57BL/6 mouse assessed as decreased contextual memory retrieval; details: in vivo
In short: (§2)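 Fear conditioning in wild-type and GPR68 KO C57BL/6J congenic mice. Training was 8 min: 3 pairings of a 30-s, 90 dB, 5 kHz tone with a 2-s, 0.6 mA foot shock. Context freezing scored at 24 h over 5 min; cue test at 48 h over 6 min. Freezing defined as no movement for 0.5 s. Compound 10 mg/kg in 10% Tween 80 or saline, 30 min before training. n=6–8 per group. Two-way ANOVA with Bonferroni post-hoc test.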

[7] = Positive allosteric modulator activity at GPR68 E160K mutant transfected in human HEK293T cells assessed as proton-mediated calcium release at 10 uM incubated for 10 mins by Fluo-4 Direct calcium dye based FLIPR assay (reference value: 1.38 +/- 0.01 %); details: HEK-293T, condition central nervous system disease
[8] = target: T1, G-protein coupled receptor 68; test: Positive allosteric modulator activity at GPR68 expressed in human HEK293T cells assessed as proton-mediated calcium release at 10 uM incubated for 10 mins by Fluo-4 Direct calcium dye based FLIPR assay (reference value: 1.30 %); assay type: functional, cell-based
[9] = Toxicity in C57BL/6 mouse assessed as improvement in cue memory at 10 to 30 mg/kg administered for 30 mins by Morris water maze test; assay type: organism-based; details: in vivo, 0.5 h, dose 10-30 mg/kg
[10] = Positive allosteric modulator activity at GPR68 E160Q mutant transfected in human HEK293T cells assessed as proton-mediated calcium release at 10 uM incubated for 10 mins by Fluo-4 Direct calcium dye based FLIPR assay (reference value: 6.86 +/- 0.04); assay type: cell-based; details: HEK-293T
[11] = Positive allosteric modulator activity at GPR68 R189M mutant transfected in human HEK293T cells assessed as proton-mediated calcium release at 10 uM incubated for 10 mins by Fluo-4 Direct calcium dye based FLIPR assay (reference value: 6.77 +/- 0.01); assay type: cell-based; details: HEK-293T
Mus musculus [12] = species: Mus musculus; test: […] activity against GPR68 knockout C57BL/6 mouse assessed as contextual memory retrieval; assay type: functional, organism-based; in short: as §2
[13] = Positive allosteric modulator activity at GPR68 E160K mutant transfected in human HEK293T cells assessed as proton-mediated calcium release at 10 uM incubated for 10 mins by Fluo-4 Direct calcium dye based FLIPR assay (reference value: 6.79 +/- 0.02); assay type: cell-based; details: HEK-293T
[14] = Toxicity in C57BL/6 mouse assessed as improvement in contextual memory at 10 to 30 mg/kg administered for 30 mins; assay type: organism-based; details: in vivo, 0.5 h, dose 10-30 mg/kg
[15] = Positive allosteric modulator activity at GPR68 R189M mutant transfected in human HEK293T cells assessed as proton-mediated calcium release at 10 uM incubated for 10 mins by Fluo-4 Direct calcium dye based FLIPR assay (reference value: 1.43 +/- 0.01 %); details: HEK-293T, condition central nervous system disease
[16] = target: T1, G-protein coupled receptor 68; test: Positive allosteric modulator activity at GPR68 expressed in human HEK293T cells assessed as cAMP production in presence of H+ proton by Split-luciferase based luminescence counter analysis (reference value: 6.53 to 6.72); assay type: functional, cell-based
[17] = Positive allosteric modulator activity at GPR68 H269F mutant transfected in human HEK293T cells assessed as proton-mediated calcium release at 10 uM incubated for 10 mins by Fluo-4 Direct calcium dye based FLIPR assay (reference value: 6.44 +/- 0.02); assay type: cell-based; details: HEK-293T
[18] = target: T1, G-protein coupled receptor 68; test: Positive allosteric modulator activity at GPR68 expressed in human HEK293T cells assessed as cAMP production in presence of H+ proton by Split-luciferase based luminescence counter analysis (reference value: 26.4 to 43.8 %); assay type: functional, cell-based; details: filed as positive allosteric modulator
In short: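 Proton concentration-response of GPR68 (wild type or E160A/K/Q, R189L/M, H269F mutants) in transiently transfected HEK293-T cells. Read-out: GloSensor cAMP, with luciferin loading 90 min at 37°C at pH 8.4. Run with and without increasing modulator concentrations; 20 min at room temperature before luminescence. Proton KA fixed to the proton EC50 without modulator. KB, τA, α, β fitted globally with an operational allosteric model. n=4.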

[19] = Positive allosteric modulator activity at GPR68 E160Q mutant transfected in human HEK293T cells assessed as proton-mediated calcium release at 10 uM incubated for 10 mins by Fluo-4 Direct calcium dye based FLIPR assay (reference value: 1.25 +/- 0.01 %); details: HEK-293T, condition central nervous system disease
[20] = Positive allosteric modulator activity at GPR68 R189L mutant transfected in human HEK293T cells assessed as proton-mediated calcium release at 10 uM incubated for 10 mins by Fluo-4 Direct calcium dye based FLIPR assay (reference value: 1.42 +/- 0.01 %); details: HEK-293T, condition central nervous system disease
[21] = Toxicity in C57BL/6 mouse assessed as cued memory retrieval by Morris water maze test; details: in vivo
[22] = target: C-X-C chemokine receptor type 4 (Homo sapiens) (UniProt P61073); test: Agonist activity against CXCR4 receptor (unknown origin) transfected in human HEK293T cells at 10 uM incubated for 15 mins in presence of CXCL12 by luminescence counter analysis; assay type: functional, cell-based; in short: as §1
[23] = Positive allosteric modulator activity at GPR68 H269F mutant transfected in human HEK293T cells assessed as proton-mediated calcium release at 10 uM incubated for 10 mins by Fluo-4 Direct calcium dye based FLIPR assay (reference value: 1.57 +/- 0.01 %); details: HEK-293T, condition central nervous system disease
[24] = Toxicity in C57BL/6 mouse assessed as improvement in learning and spatial memory at 10 mg/kg administered for 30 mins by hidden platform test; assay type: organism-based; details: in vivo, 0.5 h
[25] = target: T2, G-protein coupled receptor 65 (Homo sapiens, UniProt Q8IYL9); test: Antagonist activity against GPR65 (unknown origin) transfected in human HEK293T cells incubated for 15 mins by luminescence counter analysis; assay type: functional, cell-based; details: filed as antagonist
T2 sequence (Q8IYL9 whole entry): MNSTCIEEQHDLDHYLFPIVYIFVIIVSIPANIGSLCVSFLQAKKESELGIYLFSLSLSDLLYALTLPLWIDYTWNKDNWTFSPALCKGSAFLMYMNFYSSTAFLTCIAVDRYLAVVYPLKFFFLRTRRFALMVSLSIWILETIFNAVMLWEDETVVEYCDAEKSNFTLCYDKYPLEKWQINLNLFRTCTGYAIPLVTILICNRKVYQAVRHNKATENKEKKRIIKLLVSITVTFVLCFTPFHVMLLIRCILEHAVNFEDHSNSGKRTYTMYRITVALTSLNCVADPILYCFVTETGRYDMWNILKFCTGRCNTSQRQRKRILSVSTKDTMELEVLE
In short: (§3)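 GloSensor split-luciferase cAMP assay. HEK293-T cells transiently co-transfected with GPR65 (wild type or the D153A, R187L, F242A or Y272A mutant) and GloSensor 7A reporter. Cells plated in DMEM with 1% dialyzed FBS for at least 6 h, then loaded with luciferin (4 mM, in drug buffer pH 8.4) for 90 min at 37°C. Compounds added at set pH in HBSS with 10 mM HEPES/10 mM MES, with TAPS for higher pH. Luminescence read after about 20 min at room temperature. Data normalized to buffer basal and fitted to a 4-parameter logistic.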

[26] = target: T2, G-protein coupled receptor 65; test: Antagonist activity against GPR65 (unknown origin) transfected in human HEK293T cells incubated for 15 mins in presence of BTB09089 by luminescence counter analysis; assay type: functional, cell-based; details: filed as antagonist; in short: as §3

For `Nc1nc(NCc2ccccc2)nc(-c2cccc(CO)c2)n1` [ZINC32547799], the Activity (Mus musculus [1]) was “inactive”, the Activity [2] was “inactive” and the Activity [3] was “Toxic”. The EC50 [4] was 129 nM, the Activity [5] was “inactive” and the Activity [6] was “Non-Toxic”. For the same compound, the Emax at 10 µM [7] was 1.38%, the Emax [8] was 1.33% and the Activity [9] was “Non-Toxic”. The EC50 [10] was 234 nM, the EC50 [11] was 186 nM and the Activity (Mus musculus [12]) was “inactive”. For the same compound, the EC50 [13] was 158 nM, the Activity [14] was “Non-Toxic” and the Emax at 10 µM [15] was 1.35%. For the same compound, the EC50 [16] was 158 nM, the EC50 [17] was 339 nM and the Emax [18] was 43.1%. For the same compound, the Emax at 10 µM [19] was 1.21%, the Emax at 10 µM [20] was 1.36% and the Activity [21] was “Non-Toxic”. The Activity [22] was “inactive”, the Emax at 10 µM [23] was 1.52% and the Activity [24] was “Non-Toxic”.

For `Cc1nc(-c2ncccn2)sc1C(=O)O[C@@H](c1ccccc1)c1ccncc1`, the Activity [25] was “Active” and the Activity [26] was “Active”.
